Calls of active or inactive are those of the source. No cut-off for these calls is given here.
What was measured:
Staphylococcus aureus [1] = assay: Antibacterial activity against methicillin-resistant Staphylococcus aureus GRE2372 assessed as inhibition of bacterial growth; assay type: functional, organism-based
Staphylococcus aureus [2] = assay: Antibacterial activity against methicillin-resistant Staphylococcus aureus GRE2272 assessed as inhibition of bacterial growth; assay type: functional, organism-based
Staphylococcus aureus [3] = assay: Antibacterial activity against methicillin-resistant Staphylococcus aureus GRE2691 assessed as inhibition of bacterial growth; assay type: functional, organism-based
[4] = Inhibition of Escherichia coli K-12 70S ribosome poly(U)-programmed ribosome (complex C) bearing tRNAPhe at E-site and Ac[3H]Phe-tRNA at P-site assessed as reduction in peptide bond formation using puromycin(S) substrate
Escherichia coli [5] = assay: Antibacterial activity against Escherichia coli BL21(DE3) expressing delta-tolC gene assessed as inhibition of bacterial growth; assay type: functional, organism-based
In short: (§1)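 IC50 from bacterial cultures grown in LB medium without drug or with drug across a range of concentrations, reported in μM. Three independent experiments, each with two replicates, given as mean±SD.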

Escherichia coli [6] = assay: Antibacterial activity against wild type Escherichia coli K-12 assessed as inhibition of bacterial growth; assay type: functional, organism-based
Escherichia coli [7] = assay: Antibacterial activity against Escherichia coli Rosetta(DE3) containing rare tRNA genes and chloramphenicol resistant gene in pLysS plasmid assessed as inhibition of bacterial growth; assay type: functional, organism-based; in short: as §1
Staphylococcus aureus [8] = assay: Antibacterial activity against wild type Staphylococcus aureus assessed as inhibition of bacterial growth; assay type: functional, organism-based

| Compound | growth inhibition (GI) (Staphylococcus aureus [1]) | growth inhibition (GI) (Staphylococcus aureus [2]) | growth inhibition (GI) (Staphylococcus aureus [3]) | Ki [4] [µM] | other results |
| --- | --- | --- | --- | --- | --- |
| GENTAMICIN | Active | inactive | inactive | – | – |
| CN(C)[C@@H]1C(O)=C(C(N)=O)C(=O)[C@@]2(O)C(O)=C3C(=O)c4c(O)cccc4[C@@](C)(O)[C@H]3C[C@@H]12 | Active | inactive | inactive | – | – |
| NCCCCN(CCCN)C(=O)CCC(=O)N[C@H](CO)[C@H](O)c1ccc([N+](=O)[O-])cc1 [listing 1 of 2 here] | – | – | – | 1.2 | – |
| CO[C@H]1/C=C/O[C@@]2(C)Oc3c(C)c(O)c4c(O)c(c(/C=N/N5CCN(C)CC5)c(O)c4c3C2=O)NC(=O)/C(C)=C\C=C\[C@H](C)[C@H](O)[C@@H](C)[C@@H](O)[C@@H](C)[C@H](OC(C)=O)[C@@H]1C | inactive | Active | Active | – | – |
| COc1cccc(OC)c1C(=O)N[C@@H]1C(=O)N2[C@@H]1SC(C)(C)[C@@H]2C(=O)O | inactive | inactive | inactive | – | – |
| Cc1onc(-c2ccccc2)c1C(=O)N[C@@H]1C(=O)N2[C@@H]1SC(C)(C)[C@@H]2C(=O)O | inactive | inactive | inactive | – | – |
| NCCCN(CCCCN(Cc1ccccc1)Cc1ccccc1)C(=O)CCC(=O)N[C@H](CO)[C@H](O)c1ccc([N+](=O)[O-])cc1 | – | – | – | 0.28 | – |
| NC[C@H]1O[C@H](O[C@H]2[C@H](O)[C@@H](O[C@H]3O[C@H](CO)[C@@H](O)[C@H](N)[C@H]3O)[C@H](N)C[C@@H]2N)[C@H](O)[C@@H](O)[C@@H]1O | inactive | inactive | inactive | – | – |
| NCCCCNC(=O)c1ccccc1C(=O)N[C@H](CO)[C@H](O)c1ccc([N+](=O)[O-])cc1 [listing 1 of 2 here] | – | – | – | 8.45 | – |
| NCCCCNC(=O)c1ccccc1C(=O)N[C@H](CO)[C@H](O)c1ccc([N+](=O)[O-])cc1 [listing 2 of 2 here] | – | – | – | – | IC50 (Escherichia coli [5]): > 200 µM; IC50 (Staphylococcus aureus [1]): > 200 µM; IC50 (Escherichia coli [6]): > 200 µM; IC50 (Escherichia coli [7]): > 200 µM; IC50 (Staphylococcus aureus [2]): > 200 µM; IC50 (Staphylococcus aureus [3]): > 200 µM |
| NCCCCNC(=O)CCC(=O)N[C@H](CO)[C@H](O)c1ccc([N+](=O)[O-])cc1 [listing 1 of 2 here] | – | – | – | 0.9 | – |
| NCCCCN(CCCN)C(=O)CCC(=O)N[C@H](CO)[C@H](O)c1ccc([N+](=O)[O-])cc1 [listing 2 of 2 here] | – | – | – | – | IC50 (Escherichia coli [5]): > 100 µM; IC50 (Staphylococcus aureus [1]): > 100 µM; IC50 (Staphylococcus aureus [8]): 12.7 µM; IC50 (Escherichia coli [6]): > 150 µM; IC50 (Escherichia coli [7]): > 100 µM; IC50 (Staphylococcus aureus [2]): > 100 µM; IC50 (Staphylococcus aureus [3]): > 200 µM |
| CO[C@@]1(NC(=O)Cc2cccs2)C(=O)N2C(C(=O)O)=C(COC(N)=O)CS[C@@H]21 | inactive | inactive | inactive | – | – |
| O=C(N[C@H](CO)[C@H](O)c1ccc([N+](=O)[O-])cc1)c1nc[nH]n1 | – | – | – | 1 | IC50 (Escherichia coli [5]): > 300 µM; IC50 (Staphylococcus aureus [1]): > 100 µM; IC50 (Staphylococcus aureus [8]): > 100 µM; IC50 (Escherichia coli [6]): > 300 µM; IC50 (Escherichia coli [7]): > 300 µM; IC50 (Staphylococcus aureus [2]): > 100 µM; IC50 (Staphylococcus aureus [3]): > 100 µM |
| NCCCCNC(=O)CCC(=O)N[C@H](CO)[C@H](O)c1ccc([N+](=O)[O-])cc1 [listing 2 of 2 here] | – | – | – | – | IC50 (Escherichia coli [5]): > 200 µM; IC50 (Staphylococcus aureus [1]): > 200 µM; IC50 (Escherichia coli [6]): > 200 µM; IC50 (Escherichia coli [7]): > 200 µM; IC50 (Staphylococcus aureus [2]): > 200 µM; IC50 (Staphylococcus aureus [3]): > 200 µM |
| CCCCCCCCCC(=O)N[C@@H](Cc1c[nH]c2ccccc12)C(=O)N[C@H](CC(N)=O)C(=O)N[C@@H](CC(=O)O)C(=O)N[C@@H]1C(=O)NCC(=O)N[C@@H](CCCN)C(=O)N[C@@H](CC(=O)O)C(=O)N[C@H](C)C(=O)N[C@@H](CC(=O)O)C(=O)NCC(=O)N[C@H](CO)C(=O)N[C@@H]([C@H](C)CC(=O)O)C(=O)N[C@@H](CC(=O)c2ccccc2N)C(=O)O[C@@H]1C | Active | Active | Active | – | – |
| NCCCNCCCCNCCCNC(=O)CCC(=O)N[C@H](CO)[C@H](O)c1ccc([N+](=O)[O-])cc1 | – | – | – | 0.75 | – |
| CN[C@H](CC(C)C)C(=O)N[C@H]1C(=O)N[C@@H](CC(N)=O)C(=O)N[C@H]2C(=O)N[C@H]3C(=O)N[C@H](C(=O)N[C@H](C(=O)O)c4cc(O)cc(O)c4-c4cc3ccc4O)[C@H](O)c3ccc(c(Cl)c3)Oc3cc2cc(c3O[C@@H]2O[C@H](CO)[C@@H](O)[C@H](O)[C@H]2O[C@H]2C[C@](C)(N)[C@H](O)[C@H](C)O2)Oc2ccc(cc2Cl)[C@H]1O | Active | Active | Active | – | – |
| CCC[C@@H]1C[C@@H](C(=O)N[C@@H]([C@H]2O[C@H](SC)[C@H](O)[C@@H](O)[C@H]2O)[C@H](C)Cl)N(C)C1 | inactive | inactive | Active | – | – |
| O=C(CCNC(=O)c1nc[nH]n1)N[C@H](CO)[C@H](O)c1ccc([N+](=O)[O-])cc1 | – | – | – | 4 | IC50 (Escherichia coli [5]): > 200 µM; IC50 (Staphylococcus aureus [1]): > 100 µM; IC50 (Staphylococcus aureus [8]): 66 µM; IC50 (Escherichia coli [6]): > 200 µM; IC50 (Escherichia coli [7]): > 200 µM; IC50 (Staphylococcus aureus [2]): > 100 µM; IC50 (Staphylococcus aureus [3]): > 100 µM |
| CC[C@H]1OC(=O)[C@H](C)[C@@H](O[C@H]2C[C@@](C)(OC)[C@@H](O)[C@H](C)O2)[C@H](C)[C@@H](O[C@@H]2O[C@H](C)C[C@H](N(C)C)[C@H]2O)[C@](C)(O)C[C@@H](C)C(=O)[C@H](C)[C@@H](O)[C@]1(C)O | inactive | inactive | inactive | – | – |
| CC(=O)N[C@@H]1[C@H](Oc2c3cc4cc2Oc2ccc(cc2Cl)[C@@H](O[C@@H]2O[C@@H](CO)[C@@H](O)[C@H](O)[C@@H]2NC(C)=O)[C@@H]2NC(=O)[C@H](NC(=O)[C@@H]4NC(=O)[C@H]4NC(=O)[C@@H](Cc5ccc(c(Cl)c5)O3)NC(=O)[C@H](N)c3ccc(O)c(c3)Oc3cc(O)cc4c3)c3ccc(O)c(c3)-c3c(O[C@H]4O[C@H](CO)[C@@H](O)[C@@H](O)[C@@H]4O)cc(O)cc3[C@@H](C(=O)O)NC2=O)O[C@@H](CO)[C@@H](O)[C@@H]1O | Active | Active | Active | – | – |
| NCCCCNCCCCNCCCNC(=O)[C@@H](NC(=O)C(Cl)Cl)[C@H](O)c1ccc([N+](=O)[O-])cc1 | – | – | – | 5 | – |
| CC(=O)O[C@H]1C[C@@]2(C)[C@@H](C[C@@H](O)[C@H]3[C@@]4(C)CC[C@@H](O)[C@@H](C)[C@@H]4CC[C@@]32C)/C1=C(\CCC=C(C)C)C(=O)O | inactive | inactive | inactive | – | – |

— ChEMBL document CHEMBL3585321, “Synthesis and antimicrobial activity of chloramphenicol-polyamine conjugates” (Bioorg Med Chem, 2015)
